Calls of active or inactive are those of the source. The calls are words filed in the database; no cut-off is given here.
Tests used:
HCT-116 [1] = assay: Anticancer activity against human HCT-116 cells assessed as cell growth inhibition incubated for 3 days by methylene blue staining based colorimetric assay; format: functional; settings: HCT-116, 72 h
[2] = Metabolic stability in human Liver S9 fraction assessed as disappearance of compound and measured after 2 hrs by LC-ESI-MS analysis; format: ADME, subcellular; settings: s9, 2 h
Summary of the method: (§1)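 Human liver S9 fraction assay. Substrate 0.02 mM, 0.1 M buffer and 1 mM NADPH preincubated 10 min at 37 °C, then S9 (0.5 mg) added in 1 mL total; run in duplicate. Aliquots taken every 15 min or at 1 h and 2 h, residue taken up in methanol, diluted 1:1 with water and analysed by LC-ESI-MS tracking M+1 ions.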

[3] = tested on: Panel NCI-60 (60 carcinoma cell lines); assay: Anticancer activity against human Panel NCI-60 (60 carcinoma cell lines) cells assessed as cell growth inhibition at 10 uM incubated for 3 days by methylene blue staining based colorimetric assay relative to control; format: functional; set-up: scale not given: the % may be the effect or the level left; settings: time 3 day
Summary of the method: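 NCI-60 one-dose screen at a single concentration of 10 μM. Read-out is mean growth percentage across the panel; positive values denote cytostatic activity and negative values cytotoxicity.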

NCI-H522 [4] = assay: cells; format: functional, cell-based; settings: Homo sapiens, NCI-H522, 72 h
U2OS = assay: Anticancer activity against human U2OS cells assessed as cell growth inhibition incubated for 3 days by methylene blue staining based colorimetric assay; format: functional; settings: 72 h
Summary of the method: (§2)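 Cells kept in DMEM with 10% calf or fetal bovine serum plus penicillin/streptomycin (1000 U/ml each) at 37 °C, 5% CO2. Seeded at 5000/well (n = 3), treated next day, then after 3 days fixed/stained 30 min at room temperature with methylene blue saturated in 50% ethanol.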

[5] = tested on: Panel NCI-60 (60 carcinoma cell lines); assay: Anticancer activity against human Panel NCI-60 (60 carcinoma cell lines) cells assessed as cell growth inhibition incubated for 3 days by methylene blue staining based colorimetric assay relative to control; format: functional; settings: 72 h, time 3 day
Summary of the method: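 NCI-60 five-dose screen at five concentrations. TGI is the concentration giving total growth inhibition.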

MDA-MB-231 = assay: Anticancer activity against human MDA-MB-231 cells assessed as cell growth inhibition incubated for 3 days by methylene blue staining based colorimetric assay; format: functional; settings: MDA-MB-231, 72 h; summary of the method: as §2
HT-1080 = assay: Anticancer activity against human HT-1080 cells assessed as cell growth inhibition incubated for 3 days by methylene blue staining based colorimetric assay; format: functional; settings: HT-1080, 72 h; summary of the method: as §2
HCT-116 [6] = assay: Induction of apoptosis in human HCT116 cells assessed as increase in cleaved PARP1 level at 4 to 8 uM incubated for 24 hrs by Western blot analysis; format: functional, cell-based; settings: dose 4-8 µM
Summary of the method: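 HCT116 cells treated 24 h at the indicated concentrations. Lysates normalized by BCA, run on 12.5% SDS-PAGE and transferred to PVDF. Blocked 1 h in 5% milk/PBST, primary antibody against cleaved PARP overnight at 4 °C, then HRP secondary 1:10 000 and ECL detection.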

[7] = tested on: Panel NCI-60 (60 carcinoma cell lines); assay: Anticancer activity against human Panel NCI-60 (60 carcinoma cell lines) cells assessed as total cell growth inhibition incubated for 3 days by methylene blue staining based colorimetric assay relative to control; format: functional; settings: 72 h, time 3 day
Summary of the method: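 NCI-60 five-dose screen at five concentrations. […] TGI is the concentration giving total growth inhibition.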

MDA-MB-468 = assay: cells; format: functional, cell-based; settings: Homo sapiens, MDA-MB-468, 72 h
[8] = Metabolic stability in human Liver S9 fraction assessed as disappearance of compound and measured after 15 mins by LC-ESI-MS analysis; format: ADME, subcellular; summary of the method: as §1
[9] = Metabolic stability in human Liver S9 fraction assessed as metabolite TFMA 90 formation and measured for 30 mins by LC-ESI-MS analysis; format: ADME, subcellular; settings: s9, 0.5 h; summary of the method: as §1
HeLa = assay: cells; format: functional, cell-based; settings: Homo sapiens, 72 h
[10] = Cytotoxicity against human WI-38 cells assessed as cell survival rate at 30 uM incubated for 3 days by methylene blue staining based colorimetric assay; format: toxicity; settings: time 3 day, read-out: Activity; summary of the method: as §2
HCT-116 [11] = assay: Anticancer activity against human HCT-116 cells assessed as cell survival rate incubated for 3 days by methylene blue staining based colorimetric assay; format: functional; settings: HCT-116, 72 h; summary of the method: as §2
[12] = Cytotoxicity against human WI-38 cells assessed as cell survival rate incubated for 3 days by methylene blue staining based colorimetric assay; format: toxicity; summary of the method: as §2
NCI-H522 [13] = assay: Anticancer activity against human NCI-H522 cells assessed as cell survival rate incubated for 3 days by methylene blue staining based colorimetric assay; format: functional; settings: NCI-H522, 72 h; summary of the method: as §2
NCI-H522 [14] = assay: Anticancer activity against human NCI-H522 cells assessed as cell survival rate at 30 uM incubated for 3 days by methylene blue staining based colorimetric assay; format: functional; settings: time 3 day; summary of the method: as §2
[15] = Cytotoxicity against human RPE cells assessed as cell survival rate incubated for 3 days by methylene blue staining based colorimetric assay; format: toxicity; summary of the method: as §2
HCT-116 [16] = assay: Anticancer activity against human HCT-116 cells assessed as cell survival rate at 30 uM incubated for 3 days by methylene blue staining based colorimetric assay; format: functional; settings: time 3 day; summary of the method: as §2
[17] = Cytotoxicity against human RPE cells assessed as cell survival rate at 30 uM incubated for 3 days by methylene blue staining based colorimetric assay; format: toxicity; settings: time 3 day, read-out: Activity; summary of the method: as §2

O=C(CCCCCCNC(=O)C(O)(O)C(F)(F)F)Nc1nccs1
IC50 (HCT-116 [1]): 10.8 µM | Stability [2]: Stable

COc1ccc(OC)c(NC(=O)CCCCCCNC(=O)C(O)(O)C(F)(F)F)c1
IC50 (HCT-116 [1]): 3.87 µM | Activity [3]: 35%

OC(O)(c1c(F)c(F)c(-n2cc(-c3ccccc3)nn2)c(F)c1F)C(F)(F)F
IC50 (HCT-116 [1]): > 100 µM

COc1ccc2sc(NC(=O)CCCCCCNC(=O)C(O)(O)C(F)(F)F)nc2c1
IC50 (NCI-H522 [4]): 3.23 µM | IC50 (HCT-116 [1]): 2.18 µM | IC50 (U2OS): 3.29 µM | GI50 [5]: 1.23 µM | IC50 (MDA-MB-231): 0.81 µM | IC50 (HT-1080): 2.28 µM | Activity [3]: -4.91% | Activity (HCT-116 [6]): Active | TGI [7]: 12.3 µM | IC50 (MDA-MB-468): 3.65 µM

O=C(CCCCCCNC(=O)C(O)(O)C(F)(F)F)Nc1c(F)cc(F)cc1F
IC50 (HCT-116 [1]): 22.2 µM

O=C(CCCCCCC(=O)Nc1ccccc1)NO [VORINOSTAT]
IC50 (HT-1080): 3.56 µM

CCOc1ccc(-c2cnc(NC(=O)CCCCCCNC(=O)C(O)(O)C(F)(F)F)s2)cc1
IC50 (HCT-116 [1]): 4.05 µM

O=C(CCCCCNC(=O)c1cc(=O)c(O)co1)Nc1ccccc1
IC50 (HCT-116 [1]): > 100 µM

COc1ccc2nc(NC(=O)CCCCCCNC(=O)C(O)(O)C(F)(F)F)sc2c1
IC50 (HCT-116 [1]): 7.56 µM

O=C(CCCCCCC(=O)C(F)(F)F)Nc1ccccc1
IC50 (HCT-116 [1]): 10.1 µM | Stability [8]: Unstable | Stability [9]: Unstable

NC(=O)C(=O)NCCCCCC(=O)Nc1ccccc1
IC50 (HCT-116 [1]): > 100 µM

CC(=O)C(=O)NCCCCCCC(=O)Nc1ccccc1
IC50 (HCT-116 [1]): > 100 µM

O=C(CCCCCCNC(=O)C(O)(O)C(F)(F)F)Nc1nc2ccccc2s1
IC50 (NCI-H522 [4]): 2.86 µM | IC50 (HCT-116 [1]): 2.37 µM | IC50 (U2OS): 1.41 µM | GI50 [5]: 3.39 µM | IC50 (MDA-MB-231): 1.83 µM | IC50 (HT-1080): 2.65 µM | Activity [3]: -2.45% | IC50 (HeLa): 1.52 µM | TGI [7]: 21.4 µM | IC50 (MDA-MB-468): 1.31 µM

O=C(CCCCNC(=O)c1cc(=O)c(O)co1)Nc1ccccc1
IC50 (HCT-116 [1]): > 100 µM

O=C(CCCNC(=O)C(O)(O)C(F)(F)F)Nc1ccccc1
IC50 (HCT-116 [1]): 34.8 µM

COc1ccc(-c2cnc(NC(=O)CCCCCCNC(=O)C(O)(O)C(F)(F)F)s2)cc1
TGI [7]: 8.51 µM

COc1ccc(NC(=O)CCCCCCNC(=O)C(O)(O)C(F)(F)F)cc1
viability at 72 h, 30 µM [10]: > 80% | IC50 (HCT-116 [1]): 4.52 µM | IC50 (HCT-116 [11]): 3.13 µM | IC50 at 3 days [12]: > 30 µM | IC50 (NCI-H522 [13]): 8.05 µM | Activity [3]: 37.09% | Activity (NCI-H522 [14]): 20% | IC50 at 3 days [15]: > 30 µM | Activity (HCT-116 [16]): 10% | viability at 72 h, 30 µM [17]: > 50%

COc1cccc(NC(=O)CCCCCCNC(=O)C(O)(O)C(F)(F)F)c1
IC50 (HCT-116 [1]): 6.11 µM

O=C(CCCCCCNC(=O)C(O)(O)C(F)(F)F)Nc1cccc(Br)c1
IC50 (HCT-116 [1]): 3.06 µM

O=C(CCCCCCNC(=O)C(O)(O)C(F)(F)F)Nc1ccc(F)cc1
IC50 (HCT-116 [1]): 7.57 µM

O=C(CCCCCCCNC(=O)c1cc(=O)c(O)co1)Nc1ccccc1
IC50 (HCT-116 [1]): > 100 µM

O=C(CCCCCCNC(=O)C(O)(O)C(F)(F)F)Nc1nc2ccc(Cl)cc2s1
IC50 (HCT-116 [1]): 11 µM

COc1cc(NC(=O)CCCCCCNC(=O)C(O)(O)C(F)(F)F)cc(OC)c1OC
IC50 (HCT-116 [1]): 14.1 µM

O=C(CCCCCCNC(=O)C(O)(O)C(F)(F)F)Nc1ccc(F)cc1F
IC50 (HCT-116 [1]): 18.5 µM

O=C(CCCCCCNC(=O)C(O)C(F)(F)F)Nc1nccs1 (stereo unspecified)
IC50 (HCT-116 [1]): > 40 µM | Stability [2]: Stable

OC(c1c(F)c(F)c(-n2cc(-c3ccccc3)nn2)c(F)c1F)C(F)(F)F (stereo unspecified)
IC50 (HCT-116 [1]): > 100 µM

O=C(CCCCCCNC(=O)C(O)(O)C(F)(F)F)Nc1ccccc1Br
IC50 (HCT-116 [1]): 14.5 µM

O=C(CCCCCCNC(=O)C(O)(O)C(F)(F)F)Nc1ccncc1
IC50 (HCT-116 [1]): 6.67 µM

NC(=O)C(=O)NCCCCC(=O)Nc1ccccc1
IC50 (HCT-116 [1]): > 100 µM
